Series [1] concerns patients with advanced solid malignancies. The format is in vivo, human. The conditions noted are these: linear mixed-effects model parameter estimate. In a few lines: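 The model was a prespecified linear mixed-effects structure for placebo-free oncology trials. It regressed baseline-adjusted QTcF on plasma concentration, with random intercept and slope, plus a fixed effect for baseline QTcF centred on the overall baseline mean. Fitting used restricted maximum likelihood, assuming normal random effects and residuals. Only first-dose data were used (503 time-matched points, 180 patients). Fit was checked with goodness-of-fit plots.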

A further series has as its system patients. The following applies: available clinical data; cited from earlier work.
Series [2] has as its system patients with advanced solid malignancies. Description: Exploratory graphical analysis of model assumptions. The format is in vivo, human. A digest of the protocol:
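Before modelling, first-dose paired data were plotted to check four assumptions: no drug effect on heart rate; a suitable HR correction (RR versus uncorrected QT, QTcF and QTcB); no hysteresis (mean ΔQTcF against concentration, joined in time order per dose); and linearity (loess smooth, linear regression, binned means). Sampling was at baseline, 1, 2, 6 and 24 h (escalation/expansion) or at baseline, 2 and 4–6 h (mutation cohorts).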

Series [3] can be described thus: Plasma pharmacokinetics of capivasertib. The format is in vivo, human.
In series [4] the test system is patients with advanced solid malignancies. Kind of series: Categorical evaluation of QTc, PR and QRS intervals. The format is in vivo, human. The following applies: of 180 patients. In a few lines:
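Patients received single twice-daily-regimen doses of 80–800 mg, either continuous or intermittent. A 12-lead digital ECG was recorded after at least 10 min semi-supine rest. Triplicate tracings were taken about 5 min apart at each time point and averaged, then read centrally. Thresholds were QTc ≥450, ≥480 and ≥500 ms; ΔQTc ≥30 and ≥60 ms; PR ≥200 ms; and QRS ≥110 ms.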

Structures are written as SMILES. “And” between values parts separate entries of the source, which are not always exact repeats. Equal values may be shown once.

Consider `NC1(C(=O)N[C@@H](CCO)c2ccc(Cl)cc2)CCN(c2ncnc3[nH]ccc23)CC1` [capivasertib, 4‐amino‐N‐[(1S)‐1‐(4‐chlorophenyl)‐3‐hydroxypropyl]‐1‐(7H‐pyrrolo[2,3‐d]pyrimidin‐4‐yl)piperidine‐4‐carboxamide], for which, in series [1], the “ɛ Residual variability” value is recorded as 6.452 ms; the “η0 Random effect for intercept” value is 5.350 ms; the “θ0 Intercept” value is -0.269 ms; the “θ1 Slope of capivasertib concentration vs ΔQTcF” value was 0.003 ms/(ng/mL) and 0.00337 ms/(ng/mL). Also, the “θ2 Impact of baseline QTcF on ΔQTcF” value in series [1] is −0.119. The “Reports of serious cardiac events or ECG changes” value in the series with patients was “no reports of sudden death, torsades de pointes, seizures or electrocardiogram (ECG) changes that were considered serious”. Besides, the “Time to maximum ΔQTcF” value in series [2] (after administration of first dose) is at most 2 h. Moreover, the “ΔHR (change in heart rate)” value in series [2] (after first dose, small decrease at 1 hour, not dose-dependent) is at most 10 beats per minute. Moreover, the “Time delay between concentration and ΔQTcF (hysteresis plots)” value in series [2] (in vivo) is recorded as “No evidence of a time‐delay”. The Drug accumulation entry in series [3] (4 days on/3 days off intermittent schedule) is “less than twofold”. Moreover, the “Time at which Cmax was reached after dosing” value in series [3] (after first dose) is listed as “approximately 2 hours”. For the same compound, in series [4] (doses from 80 mg to 800 mg), the “Patients with QRS ≥ 110 ms” value is listed as 5.0%. In addition, in series [4] (single doses 80-800 mg), the “Patients with QTcF ≥ 480 ms” value is listed as “No patients” and the “Patients with ΔQTcF ≥ 60 ms” value is recorded as “No patients”.
